The text below walks through data of ChEMBL document CHEMBL1146201, “Comparison of a SYBR green I-based assay with a histidine-rich protein II enzyme-linked immunosorbent assay for in vitro antimalarial drug efficacy testing and application to clinical isolates” (Antimicrob Agents Chemother, 2007).

Where a name gives a salt, the structure may show the parent alone.

Holding throughout (format): functional, organism-based
In assay [1] the test system is Plasmodium falciparum. Briefly: Growth inhibition after 72 hrs of Plasmodium falciparum 3D7 by HRPII ELISA. The settings on record: 3D7, 72 h. Summed up: (§1)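 Ring-stage cultures (≥70% rings) diluted to 0.5% parasitemia, 2% hematocrit, in RPMI with Albumax I or 10% human serum. Incubated 72 h at 37°C under 5% O2/5% CO2/90% N2 in plates predosed in duplicate with twofold dilutions (chloroquine 3.8–242 nM, quinine 10.8–346 nM, mefloquine 1.1–37.7 nM). Plates were then frozen and thawed. Lysate was assayed by HRPII capture ELISA (IgM capture, HRP detector), A450. IC50/IC90 were derived by nonlinear fitting.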

The test system of assay [2] is Plasmodium falciparum. Put plainly: Growth inhibition after 72 hrs of Plasmodium falciparum D6 by SYBR green I assay. The following applies: D6, 72 h. In short, it runs like this:
(§2)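 Cultures were set up as for the ELISA arm: 0.5% parasitemia, 2% hematocrit, 72 h at 37°C, 5% O2/5% CO2/90% N2, twofold drug dilutions in duplicate. Plates were frozen at −80°C and thawed 2 h. 100 μl culture was mixed with an equal volume of SYBR green I in lysis buffer (Tris 20 mM pH 7.5, EDTA, saponin, Triton X-100), then held 1 h at RT. Fluorescence was read at 485/535 nm, with an uninfected-RBC background control. IC50/IC90 were derived by nonlinear fitting.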

The subject of assay [3] is Plasmodium falciparum. Put plainly: Growth inhibition after 72 hrs of Plasmodium falciparum W2 by HRPII ELISA. The following applies: W2, 72 h. Summed up: as §1
The subject of assay [4] is Plasmodium falciparum. Briefly: Growth inhibition after 72 hrs of Plasmodium falciparum 3D7 by SYBR green assay. The settings on record: 3D7, 72 h. In short, it runs like this:
as §2

Assay [5] has as its system Plasmodium falciparum. Briefly: Growth inhibition after 72 hrs of Plasmodium falciparum W2 by SYBR green I assay. The settings on record: W2, 72 h. In short, it runs like this:
as §2

Assay [6] has as its system Plasmodium falciparum. Put plainly: Growth inhibition after 72 hrs of Plasmodium falciparum D6 by HRPII ELISA. The settings on record: D6, 72 h. Summed up: as §1

On to `O[C@@H](c1cc(C(F)(F)F)nc2c(C(F)(F)F)cccc12)[C@H]1CCCCN1` [MEFLOQUINE HYDROCHLORIDE], for which the half-maximal inhibitory concentration (IC50) in the assay on Plasmodium falciparum [1] was 8.4 nM; in the assay on Plasmodium falciparum [2], 6.4 nM; in the assay with Plasmodium falciparum [3] it was 1.9 nM; in the assay with Plasmodium falciparum [4], 9.4 nM. In addition, the concentration for an effect of 90% (IC90) with Plasmodium falciparum [1] turned out to be 25.6 nM; in the assay with Plasmodium falciparum [2], 23.3 nM; in the assay on Plasmodium falciparum [3], 8 nM; with Plasmodium falciparum [4], 29.8 nM; with Plasmodium falciparum [5] (read-out: IC90) it was 12.2 nM.
Turning to `C=CC1CN2CC[C@H]1C[C@H]2[C@H](O)c1ccnc2ccc(OC)cc12` (single isomer, unassigned) [QUININE HYDROCHLORIDE], the IC50 is 6.7 nM with Plasmodium falciparum [6]; 5.9 nM with Plasmodium falciparum [1]; 6.6 nM in the assay on Plasmodium falciparum [2]; 15.1 nM with Plasmodium falciparum [3]; 6.9 nM in the assay on Plasmodium falciparum [4]; 22.2 nM with Plasmodium falciparum [5]. Further, the concentration for an effect of 90% (IC90) stood at 13.2 nM in the assay with Plasmodium falciparum [6]; 42.6 nM in the assay on Plasmodium falciparum [1]; 12.4 nM in the assay with Plasmodium falciparum [2]; 128 nM with Plasmodium falciparum [3]; 63.7 nM in the assay on Plasmodium falciparum [4]; 116 nM in the assay with Plasmodium falciparum [5] (read-out: IC90).
As for `CCN(CC)CCCC(C)Nc1ccnc2cc(Cl)ccc12` (configuration not stated) [CHLOROQUINE PHOSPHATE], the IC90 in the assay on Plasmodium falciparum [6] came to 15.8 nM; in the assay on Plasmodium falciparum [1], 33.2 nM; in the assay on Plasmodium falciparum [2], 16.1 nM; in the assay on Plasmodium falciparum [3], 129 nM; in the assay on Plasmodium falciparum [4], 26.4 nM; in the assay on Plasmodium falciparum [5], 125 nM.
